Screening results (PubChem)
The list is not random: actives were taken first. Their share in the collection is about 2%.
Autophagy HCS: alters autophagy in cells; MEF GFP-LC3 puncta imaging; test concentration mostly 10 µM; calls only at 10 µM (by protocol); hit rate 0.98% among 190,000;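 active = percentage of spot-positive cells more than 3 SD above its plate mean, without a fluorescence outlier flag or 80% toxicity; inconclusive = no clear call, values can overlap the other calls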;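 also: spot-positive cell cutoff set from DMSO-treated cells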
Dynein transport: dynein cargo transport inhibition. hit rate 0.47% among 220,000. AID 1381. z-score, hits read low. 3617.4 mouse cells, GR-EGFP nuclear translocation imaging; test concentration mostly 20 µM; stimulated with dexamethasone, 1 µM; stronger effect = lower value;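 active = plate z-score of nuclear minus cytoplasmic receptor signal below a set negative limit, without overly bright fluorescence or cell loss, cut at about -3.5 in these data, passing the limit was not always enough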;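 also: z-score of nuclear minus cytoplasmic ring GR-EGFP intensity difference per well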
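Buffer or medium: Induction medium lacking tetracycline, stripped serum | Also added: Dexamethasone agonist, 1.0 µM final, for 30 min | Timing: 48 h induction, 1 h compound, 30 min dex at 37 °C | Detection: Formaldehyde fixation, Hoechst nuclear stain, 10x automated fluorescence imaging | Measure: Nuclear versus cytoplasmic GR-EGFP signal, averaged per well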
Insulin prom up: MIN6 insulin promoter up-regulation. z-score at 5 µM. MIN6 insulin promoter-GFP reporter, high-content imaging; stronger effect = higher value. hit rate 0.3% among 190,000. AID 1625;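 active = z-score above 3 at 5 µM with at least 500 cells counted in the well; inconclusive = wells under 500 cells, flagged as cytotoxic or low count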
Insulin prom inh: TRM-6 insulin promoter activity inhibition; TRM-6 cells (human fetal islet line), insulin promoter-eGFP reporter, imaging; reporter expression induced with tamoxifen; inhibition, % at 2 µM; hit rate 0.9% among 130,000;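 active = inhibition above the mean plus 3 SD, with well images judged a real hit on visual review, cut at about 60% in these data, passing the limit was not always enough; inconclusive = inhibition over the cutoff but images rejected on review; inactive = inhibition not above the cutoff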
Dynein confirm: dynein cargo transport inhibition, confirmation. hit rate 69% among 1,000. shares compounds with Dynein transport. 3617.4 GR-EGFP nuclear translocation imaging, dexamethasone-induced. calls only at 20 µM;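 active = inhibition of receptor movement into the nucleus at or above a set limit in both runs, with normal cell brightness and cell count; inconclusive = limit reached in only one run, brightness and count normal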;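 also: dexamethasone at 1 µM final in well for 30 min; nuclear minus cytoplasmic GR-EGFP mean intensity difference in channel 2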
Starred values were filed as active, the others as inactive; i = inactive; ? = inconclusive; · = not tested or not shown; + = active, no number.

SMILES | Autophagy HCS | Dynein transport | Insulin prom up | Insulin prom inh | Dynein confirm
S=c1[nH]nc(-c2cc(-c3ccccc3)n[nH]2)n1/N=C/C(Br)=C/c1ccccc1 | · | -4.3* | -0.44 | · | ?
CS(=O)(=O)N1CCN(c2ccc(NC(=O)c3ccc([N+](=O)[O-])o3)cc2)CC1 | i | -1.3 | 0.34 | · | ·
Cc1nc2c(=O)n(C)c(=O)n(C)c2nc1Cl | i | -6.2* | -0.6 | 18 | +
C=CCNc1oc(-c2cccs2)nc1S(=O)(=O)c1ccccc1 | i | 0.15 | 0.07 | · | ·
CC1(C)Cc2c(C#N)c(NC3CCCCC3)nc(-c3ccco3)c2CO1 | i | -4.3* | · | · | i
COc1cccc(/C=C/C(=O)c2ccc(C)c([N+](=O)[O-])c2)c1 | i | -4* | 0.16 | 30 | +
O=C(C1=NN[C@@H]2C(=O)N(c3cccc(C(F)(F)F)c3)C(=O)[C@H]12)c1cnccn1 | · | -0.41 | -0.21 | · | ·
CCn1nc(C)cc1C(=O)Sc1cccc(Cl)c1 | · | -3.5* | · | · | +
Cc1cnc(NC(=O)c2nn(C)cc2[N+](=O)[O-])s1 | i | -3.6* | 0.5 | · | +
COc1ccccc1N1CCN(C(=O)c2coc(=O)c(Br)c2)CC1 | · | -0.91 | -0.15 | · | ·
CC1CC(C)(C)Nc2ccc(N=O)cc21 (stereo not drawn) | + | -4* | 4.1* | -158 | +
Cc1cccc(NC(=O)CCC(=O)OCC(=O)c2ccc(Oc3ccc([N+](=O)[O-])cc3)cc2)c1 | i | -4.4* | -0.44 | 53 | ?
Cc1ccc(/C=N/NC(=O)c2cccc(S(=O)(=O)N3CCOCC3)c2)o1 | i | -0.58 | -0.7 | · | ·
CCOC(=O)CCc1c(C(=O)OCC)[nH]c(CC)c1C(=O)OCc1ccccc1 | · | -0.16 | -1.8 | · | ·
COc1ccc(/C=N/NC(=O)COc2ccccc2-c2ccccc2)cc1 | i | 1.7 | 0.91 | -26 | ·
c1ccc2c(c1)oc1c(Nc3ccc4c(c3)OCO4)ncnc12 | i | 1.8 | · | 15 | ·
COc1cccc(/C=N/NC(=O)CCNc2n[nH]c(=O)[nH]c2=O)c1OC | i | 0.76 | 0.08 | -65 | ·
CC(C)C(NC(=O)c1ccc(C(C)(C)C)cc1)C(=O)NCC(c1ccccc1)N(C)C (stereo not drawn) | · | 0.17 | 0.44 | · | ·
CCCn1nnc(NC(=O)c2ccc3c(c2)OCO3)n1 | · | 0.65 | 0.18 | · | ·
O=C(Cn1c2ccccc2c(=O)c2ccccc21)N/N=C/c1ccc(N2CCCC2)c([N+](=O)[O-])c1 | i | 0.7 | 0.29 | 10 | ·
Cn1nc(-c2ccc(Cl)cc2)cc1NC(=O)CSCC(=O)O | · | 0.16 | · | · | ·
Cc1ccc2[nH]c3c(=O)n(N)c(=O)[nH]c3c2c1 | · | 0.062 | -0.25 | · | ·
N#CC(C#N)=C1C=C2C=C(N3CCOCC3)CCC2CC1 (stereo not drawn) | i | -7* | · | i | +
O=C(Nc1ccc(N2CCN(C(=O)c3ccc(Cl)cc3)CC2)cc1)c1ccc([N+](=O)[O-])o1 | i | -4.9* | 0.16 | · | +
CC1(C)c2ccccc2-n2c1cc1oc(=O)cc(O)c1c2=O | · | 0.59 | 0.88 | · | ·
SMILES | Autophagy HCS | Dynein transport | Insulin prom up | Insulin prom inh | Dynein confirm
O=[N+]([O-])c1cccc(-c2nc(-c3cccs3)c(-c3cccs3)[nH]2)c1 | i | -0.24 | -0.72 | 23 | ·
Cc1nc([N+](=O)[O-])c(Br)n1Cc1ccc(Cl)c(Cl)c1 | i | -4.2* | -0.88 | -20 | +
Cc1[nH]nc2c1/C(=N\O)CC(C)(C)C2 | i | 0.31 | 0.99 | · | ·
Cc1noc(C)c1C(=O)N1CCN(c2ccc(OCc3ccccc3)cc2)CC1 | · | 1.5 | 0.06 | · | ·
O=[N+]([O-])c1ccc2c(c1)N([O-])C1(CCCCC1)[N+]2=O | · | -3.6* | 0.3 | · | +
O=[N+]([O-])/C=C/c1cn(Cc2ccc(Cl)cc2)c2ccccc12 | i | -3.7* | 1.2 | 3 | i
COc1ccc(C2=NCC(CSc3nccc(=O)[nH]3)S2)cc1 (stereo not drawn) | i | -0.063 | · | 86* | ·
CC[n+]1c(/C=C/C=C/N(C(C)=O)c2ccccc2)sc2cc(OC)ccc21 | ? | -3.8* | · | -270 | +
CC(=O)NC(Nc1c(C)n(C)n(-c2ccccc2)c1=O)C(Cl)(Cl)Cl (stereo not drawn) | i | -0.35 | -0.28 | · | ·
CCOC(=O)c1c(NC(=S)N2CCOCC2)sc2c1CCN(C(=O)OCC)C2 | · | -4.7* | 0.01 | · | +
CCOC(=O)c1c(SC)[nH]c2c(Cl)cccc2c1=O | · | -0.13 | -1.1 | · | ·
Cc1cc(=O)oc2cc(OCC(=O)OCC(=O)N3CCC(C)CC3)ccc12 | i | -0.94 | 0.14 | · | ·
Cc1ccc(NC(=O)C(=Cc2ccc(C(=O)O)cc2)C(=O)Nc2ccc(C)cc2C)c(C)c1 | · | -6* | 0.64 | · | +
Cc1ccc(O)c(NC(=O)c2cc([N+](=O)[O-])ccc2Cl)c1 | i | -3.7* | 1.9 | · | +
N#C/C(=C/c1ccc(N2CCOCC2)o1)c1ccc(Cl)cc1 | + | -9.1 | · | -63 | i
CC1OC(OC2C(OC3C(O[C@H]4CC[C@]5(C)C6C=C[C@]78OC[C@@]9(CC[C@@H](C)[C@H](C)C97)[C@H](O)C[C@@]8(C)[C@]6(C)CC[C@H]5C4(C)C)OC(C)C(O)C3O)OC(CO)C(O)C2O)C(O)C(O)C1O (stereo partly drawn) | · | -3.9* | · | · | i
CCOC(=O)c1c(C)oc2c(F)c(F)c(F)c(F)c2c1=O | i | -4.6* | ? | · | +
CCOC(=O)C1=C(SCC)c2cc3c(n2C1=O)CCCC3 | i | -3.6* | · | 13 | +
CCC(=O)N1CCN(c2ccc(NC(=O)c3ccc([N+](=O)[O-])o3)cc2)CC1 | i | -4* | 0.2 | · | +
CCCC(=O)OCCNc1cc(SCc2ccco2)c2nonc2c1[N+](=O)[O-] | i | -3.9* | 0.43 | 37 | +
Cc1ccc(C)c(Cn2c(C)nc3c(sc(=S)n3-c3ccccc3)c2=O)c1 | i | -0.68 | · | -31 | ·
CCN1CCN(C2=CC3=CC(=C(C#N)C#N)CCC3CC2)CC1 (stereo not drawn) | ? | -5.2* | · | i | +
Cc1cc(C)n(C(C[N+](=O)[O-])c2ccc(Cl)cc2)n1 (stereo not drawn) | i | -5.6* | -0.37 | 14 | i
CCn1cc(CN2CCN(CCc3ccccc3)C(CCO)C2)c(C)n1 (stereo not drawn) | i | -1 | 0.11 | · | ·
CCN1C/C(=C/c2ccc(OC)c(O)c2)C(=O)/C(=C/c2ccc(OC)c(O)c2)C1 | + | -6.3* | ? | · | ?
SMILES | Autophagy HCS | Dynein transport | Insulin prom up | Insulin prom inh | Dynein confirm
CCOC(=O)CN1N=C(/C=C/c2ccc(C)cc2)CCC1=O | i | 0.06 | -0.56 | -10 | ·
O=C(/C=C/c1ccncc1)c1ccc2c(c1)OCCO2 | i | -5.4* | 0.05 | · | +
Cc1ccc(-c2cc(C(F)F)nc(S(C)(=O)=O)n2)cc1 | i | -4.5* | -0.09 | 27 | +
CCOC(=O)c1c(C)sc2c1N(C(=O)CCl)c1cc(Cl)ccc1S2 | + | -4* | 0.07 | 3 | +
S=c1[nH]c2ccccc2o1 | i | 0.74 | 0.24 | -33 | ·
Cc1ccc(-n2c3c(c(=O)[nH]c2=O)C(C(F)(F)F)(C(F)(F)F)NC(=O)N3)cc1 | i | 1.7 | 3* | 11 | ·
CC12CC3(C)CC(C)(C1)CC(C(=O)NC(=S)N1CCCC1)(C2)C3 | i | 0.99 | · | -25 | ·
